Source: ChEMBL document CHEMBL3621107, “Ring fusion strategy for synthesis and lead optimization of sulfur-substituted anthra[1,2-c][1,2,5]thiadiazole-6,11-dione derivatives as promising scaffold of antitumor agents” (Eur J Med Chem, 2015)

Assays:
SNB-19 = assay: Cytotoxicity against human SNB19 cells assessed as cell growth at 10 uM after 48 hrs by SRB assay relative to control; format: functional; conditions: SNB-19, 48 h, read-out: Activity
Method in brief: (§1)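 NCI-60 one-dose screen run by NCI DTP: each cell line exposed to a single 10 µM dose, and percentage growth recorded against untreated growth.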

OVCAR-3 = assay: Cytotoxicity against human OVCAR3 cells assessed as cell growth at 10 uM after 48 hrs by SRB assay relative to control; format: functional; conditions: OVCAR-3, 48 h, read-out: Activity
Method in brief: (§2)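 First-stage NCI DTP one-dose screen against the 60 human tumour cell line panel. Compounds were tested at a single 10 μM level, and results are given as growth percentage.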

HL-60(TB) = assay: Cytotoxicity against human HL-60(TB) cells assessed as cell growth at 10 uM after 48 hrs by SRB assay relative to control; format: functional; conditions: HL-60, 48 h, read-out: Activity
Method in brief: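 NCI Developmental Therapeutics Program 60-cell-line screen, first stage: a single dose of 10 μM against the panel, reported as percentage growth.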

NCI-H226 = assay: Cytotoxicity against human NCI-H226 cells assessed as cell growth at 10 uM after 48 hrs by SRB assay relative to control; format: functional; conditions: NCI-H226, 48 h, read-out: Activity; method in brief: as §2
PC-3 = assay: Cytotoxicity against human PC3 cells after 48 hrs by SRB assay; format: functional, cell-based; conditions: PC-3, 48 h
Method in brief: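 Second-stage NCI-60 panel run by the NCI Developmental Therapeutics Program, covering nine tumour subpanels. Five concentrations were tested: 0.01, 0.1, 1, 10 and 100 μM. Percentage growth at each level was plotted against log10 drug concentration. GI50, TGI and LC50 were read from these dose-response curves. Subpanel MID values were divided into the full-panel MID to give selectivity ratios.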

UACC-257 = assay: Cytotoxicity against human UACC257 cells assessed as cell growth at 10 uM after 48 hrs by SRB assay relative to control; format: functional; conditions: UACC-257, 48 h, read-out: Activity; method in brief: as §1
MDA-MB-231 = assay: Cytotoxicity against human MDA-MB-231 cells assessed as cell growth at 10 uM after 48 hrs by SRB assay relative to control; format: functional; conditions: MDA-MB-231, 48 h, read-out: Activity; method in brief: as §2
SK-OV-3 = assay: Cytotoxicity against human SKOV3 cells assessed as cell growth at 10 uM after 48 hrs by SRB assay relative to control; format: functional; conditions: SK-OV-3, 48 h, read-out: Activity; method in brief: as §2
COLO 205 = assay: Cytotoxicity against human COLO205 cells assessed as cell growth at 10 uM after 48 hrs by SRB assay relative to control; format: functional; conditions: COLO 205, 48 h, read-out: Activity
Method in brief: (§3)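 First-stage NCI-60 screen by the NCI Developmental Therapeutics Program. Each compound was tested once at a single concentration of 10 μM against the 60-cell-line panel. Growth percentage was reported for each cell line.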

[1] = Cytotoxicity against human Hs578T cells assessed as cell growth at 10 uM after 48 hrs by SRB assay relative to control; format: functional; conditions: Hs-578T, read-out: Activity; method in brief: as §3
U-251 = assay: Cytotoxicity against human U251 cells assessed as cell growth at 10 uM after 48 hrs by SRB assay relative to control; format: functional; conditions: U-251, 48 h, read-out: Activity; method in brief: as §1
OVCAR-5 = assay: Cytotoxicity against human OVCAR5 cells assessed as cell growth at 10 uM after 48 hrs by SRB assay relative to control; format: functional; conditions: OVCAR-5, 48 h, read-out: Activity; method in brief: as §2
OVCAR-8 = assay: Cytotoxicity against human OVCAR8 cells assessed as cell growth at 10 uM after 48 hrs by SRB assay relative to control; format: functional; conditions: OVCAR-8, 48 h, read-out: Activity; method in brief: as §2
HCT-116 = assay: Cytotoxicity against human HCT116 cells assessed as cell growth at 10 uM after 48 hrs by SRB assay relative to control; format: functional; conditions: HCT-116, 48 h, read-out: Activity; method in brief: as §3
NCI-H460 = assay: Cytotoxicity against human NCI-H460 cells assessed as cell growth at 10 uM after 48 hrs by SRB assay relative to control; format: functional; conditions: NCI-H460, 48 h, read-out: Activity; method in brief: as §2
A549 = assay: Cytotoxicity against human A549 cells assessed as cell growth at 10 uM after 48 hrs by SRB assay relative to control; format: functional; conditions: A549, 48 h, read-out: Activity; method in brief: as §3
TK-10 = assay: Cytotoxicity against human TK10 cells assessed as cell growth at 10 uM after 48 hrs by SRB assay relative to control; format: functional; conditions: TK-10, 48 h, read-out: Activity; method in brief: as §1
SR = assay: Cytotoxicity against human SR cells assessed as cell growth at 10 uM after 48 hrs by SRB assay relative to control; format: functional; conditions: read-out: Activity; method in brief: as §1
DU-145 = assay: Cytotoxicity against human DU145 cells assessed as cell growth at 10 uM after 48 hrs by SRB assay relative to control; format: functional; conditions: DU-145, 48 h, read-out: Activity; method in brief: as §3
BT-549 = assay: Cytotoxicity against human BT549 cells assessed as cell growth at 10 uM after 48 hrs by SRB assay relative to control; format: functional; conditions: BT-549, 48 h, read-out: Activity; method in brief: as §3
RXF 393 = assay: Cytotoxicity against human RXF393 cells assessed as cell growth at 10 uM after 48 hrs by SRB assay relative to control; format: functional; conditions: RXF 393, 48 h, read-out: Activity; method in brief: as §2
A498 = assay: Cytotoxicity against human A498 cells assessed as cell growth at 10 uM after 48 hrs by SRB assay relative to control; format: functional; conditions: A498, 48 h, read-out: Activity; method in brief: as §3
HOP-62 = assay: Cytotoxicity against human HOP62 cells assessed as cell growth at 10 uM after 48 hrs by SRB assay relative to control; format: functional; conditions: HOP-62, 48 h, read-out: Activity; method in brief: as §3
T47D = assay: Cytotoxicity against human T47D cells assessed as cell growth at 10 uM after 48 hrs by SRB assay relative to control; format: functional; conditions: read-out: Activity; method in brief: as §1
MCF7 = assay: Cytotoxicity against human MCF7 cells assessed as cell growth at 10 uM after 48 hrs by SRB assay relative to control; format: functional; conditions: MCF7, 48 h, read-out: Activity; method in brief: as §3
SF-539 = assay: Cytotoxicity against human SF539 cells assessed as cell growth at 10 uM after 48 hrs by SRB assay relative to control; format: functional; conditions: SF-539, 48 h, read-out: Activity; method in brief: as §2
SF-295 = assay: Cytotoxicity against human SF295 cells assessed as cell growth at 10 uM after 48 hrs by SRB assay relative to control; format: functional; conditions: SF-295, 48 h, read-out: Activity; method in brief: as §2

Row | SMILES | growth at 10 µM (SNB-19) | growth at 10 µM (OVCAR-3) | growth at 10 µM (NCI-H226) | IC50 (PC-3) | growth at 10 µM (UACC-257) | growth at 10 µM (MDA-MB-231) | growth at 10 µM (SK-OV-3) | growth at 10 µM (COLO 205) | growth at 10 µM (U-251) | growth at 10 µM (OVCAR-5) | growth at 10 µM (OVCAR-8) | growth at 10 µM (HCT-116) | growth at 10 µM (A549) | growth at 10 µM (TK-10) | growth at 10 µM (BT-549) | growth at 10 µM (RXF 393) | growth at 10 µM (HOP-62) | growth at 10 µM (T47D) | growth at 10 µM (MCF7) | growth at 10 µM (SF-539) | further results
1 | COc1cccc(Sc2cc3c(c4nsnc24)C(=O)c2ccccc2C3=O)c1 | 106% | 85.8% | 95.3% | > 15 µM | 104% | 87.1% | 110% | 110% | 101% | 123% | 97.3% | 85.7% | 110% | 131% | 94.9% | 124% | 61.8% | 69.1% | 72.8% | 107% | growth at 10 µM (HL-60(TB)): 84.5%; growth at 10 µM [1]: 93.8%; growth at 10 µM (NCI-H460): 100%; growth at 10 µM (SR): 36.1%; growth at 10 µM (DU-145): 98.9%; growth at 10 µM (A498): 83.7%
2 | Cc1cc(C)cc(Sc2cc3c(c4nsnc24)C(=O)c2ccccc2C3=O)c1 | 107% | 118% | 88% | > 15 µM | 116% | 99.2% | 97.5% | 106% | 108% | 107% | 92.2% | 92.3% | 107% | 132% | 95.1% | 112% | 91% | 81.1% | 75.8% | 94.9% | growth at 10 µM (HL-60(TB)): 73.7%; growth at 10 µM (SF-295): 91.1%; growth at 10 µM [1]: 105%; growth at 10 µM (NCI-H460): 105%; growth at 10 µM (SR): 78.4%; growth at 10 µM (DU-145): 122%; growth at 10 µM (A498): 93.6%
3 | O=C1c2ccccc2C(=O)c2c1cc(Sc1ccccc1Br)c1nsnc21 | 71.4% | -65.8% | 92.1% | 5.76 µM | 4.75% | 16.9% | 66.7% | 97.4% | 11.5% | 121% | 2.47% | 16.6% | 95.4% | 76.5% | 52.2% | -8.53% | 4.88% | -33% | -6.39% | -5.66% | growth at 10 µM (HL-60(TB)): -44%; growth at 10 µM (SF-295): 100%; growth at 10 µM [1]: 54.2%; growth at 10 µM (NCI-H460): 58.2%; growth at 10 µM (SR): 2.94%; growth at 10 µM (DU-145): 50.6%; growth at 10 µM (A498): 24.2%
4 | COc1ccc(Sc2cc3c(c4nsnc24)C(=O)c2ccccc2C3=O)cc1 | 114% | 110% | 79.5% | > 15 µM | 118% | 87.6% | 106% | 112% | 103% | 103% | 99.5% | 94.6% | 103% | 136% | 92.9% | 109% | 95.2% | 89.7% | 93.8% | 93.5% | growth at 10 µM (HL-60(TB)): 103%; growth at 10 µM [1]: 96.7%; growth at 10 µM (NCI-H460): 107%; growth at 10 µM (SR): 102%; growth at 10 µM (DU-145): 112%; growth at 10 µM (A498): 84.8%
5 | CCOc1cccc(Sc2cc3c(c4nsnc24)C(=O)c2ccccc2C3=O)c1 | 103% |  | 90.5% | > 15 µM | 126% | 101% | 99.4% | 106% | 110% | 117% | 112% | 101% | 111% | 125% | 104% | 118% | 91.9% | 86.5% | 78.8% | 93.7% | 
6 | Cc1ccccc1Sc1cc2c(c3nsnc13)C(=O)c1ccccc1C2=O | 104% | 5.3% | 95.7% | > 15 µM | 87.3% | 60.7% | 93.8% | 99.2% | 62.4% | 126% | 76.3% | 92.2% | 105% | 123% | 95.3% | 95.9% | 59.5% | 51.9% | 66.1% | 78% | growth at 10 µM (HL-60(TB)): 79.5%; growth at 10 µM (SF-295): 105%; growth at 10 µM [1]: 83.7%; growth at 10 µM (NCI-H460): 88.9%; growth at 10 µM (SR): 23%; growth at 10 µM (DU-145): 102%; growth at 10 µM (A498): 85.5%
7 | Cc1ccc(Sc2cc3c(c4nsnc24)C(=O)c2ccccc2C3=O)c(C)c1 | 102% | 105% | 1.5% | > 15 µM | 122% | 92.3% | 110% | 107% | 105% | 106% | 105% | 94.5% | 110% | 127% | 94.5% | 106% | 79.3% | 75.4% | 79.8% | 100% | growth at 10 µM (HL-60(TB)): 99.9%; growth at 10 µM [1]: 99.1%; growth at 10 µM (NCI-H460): 102%; growth at 10 µM (SR): 70.3%; growth at 10 µM (DU-145): 110%; growth at 10 µM (A498): 84.4%
8 | O=C1c2ccccc2C(=O)c2c1cc(Sc1cccc(Cl)c1)c1nsnc21 | 56.9% |  | 78.1% | 5.64 µM | -84.6% | -29.1% | 95.4% | 106% | -69.5% | 109% | -22.9% | -67.8% | 107% | 53.8% | 36.2% | -27.8% | 42.1% | -42.3% | -69.4% | -52.7% | 
